Test results taken from ChEMBL document CHEMBL1144851, “Opioids and efflux transporters. Part 2: P-glycoprotein substrate activity of 3- and 6-substituted morphine analogs” (J Med Chem, 2008).

Assays:
[1] = biological target: ATP-dependent translocase ABCB1 (Homo sapiens, UniProt P08183); assay: Effect on human recombinant Pgp-mediated ATP consumption assessed as inhibition of ATPase activity at 200 uM by Pgp-Glo assay
In short: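 Recombinant human P-gp incubated with 200 µM compound in P-gp-Glo buffer, four wells each; started with MgATP (10 mM), quenched after 40 min with firefly luciferase ATP detection reagent, luminescence read 60 min later. Untreated, vanadate (100 µM) and verapamil (200 µM) controls; mean ± SEM, t-test.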

[2] = biological target: Mu-type opioid receptor (Homo sapiens, UniProt P35372); assay: Displacement of [3H]diprenorphine from recombinant mu opioid receptor expressed in C6 cells; assay type: cell-based
[3] = biological target: Delta-type opioid receptor (Homo sapiens, UniProt P41143); assay: Displacement of [3H]diprenorphine from recombinant delta opioid receptor expressed in C6 cells; assay type: cell-based
In short: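 Competitive binding against [3H]diprenorphine in membranes of C6 rat glioma cells expressing recombinant δ opioid receptor; Ki from three experiments run in duplicate, mean ± SEM.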

[4] = biological target: Kappa-type opioid receptor (Homo sapiens, UniProt P41145); assay: Displacement of [3H]diprenorphine from recombinant kappa opioid receptor expressed in CHO cells; assay type: cell-based
[5] = Selectivity for recombinant mu opioid receptor over recombinant delta opioid receptor
In short: (§1)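 Ratios of Ki values from [3H]diprenorphine displacement in membranes of C6 rat glioma cells expressing µ or δ receptors and CHO cells expressing κ receptor; three experiments in duplicate.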

[6] = Selectivity for recombinant mu opioid receptor over recombinant kappa opioid receptor; in short: as §1
[7] = test system: Mus musculus; assay: Antinociceptive activity in sc dosed mouse by tail flick assay; assay type: functional
In short: (§2)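 Mice, test compound given subcutaneously; antinociception measured in tail-flick, p-phenylquinone writhing and hot plate assays following CPDD Drug Evaluation Committee protocols. ED50 (mg/kg) with 95% confidence limits.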

[8] = test system: Mus musculus; assay: Antinociceptive activity in sc dosed mouse by p-phenylquinone writhing assay; assay type: functional; in short: as §2
[9] = test system: Mus musculus; assay: Antinociceptive activity in sc dosed mouse by hot plate assay; assay type: functional; in short: as §2

Chain of ATP-dependent translocase ABCB1 (P08183 whole entry): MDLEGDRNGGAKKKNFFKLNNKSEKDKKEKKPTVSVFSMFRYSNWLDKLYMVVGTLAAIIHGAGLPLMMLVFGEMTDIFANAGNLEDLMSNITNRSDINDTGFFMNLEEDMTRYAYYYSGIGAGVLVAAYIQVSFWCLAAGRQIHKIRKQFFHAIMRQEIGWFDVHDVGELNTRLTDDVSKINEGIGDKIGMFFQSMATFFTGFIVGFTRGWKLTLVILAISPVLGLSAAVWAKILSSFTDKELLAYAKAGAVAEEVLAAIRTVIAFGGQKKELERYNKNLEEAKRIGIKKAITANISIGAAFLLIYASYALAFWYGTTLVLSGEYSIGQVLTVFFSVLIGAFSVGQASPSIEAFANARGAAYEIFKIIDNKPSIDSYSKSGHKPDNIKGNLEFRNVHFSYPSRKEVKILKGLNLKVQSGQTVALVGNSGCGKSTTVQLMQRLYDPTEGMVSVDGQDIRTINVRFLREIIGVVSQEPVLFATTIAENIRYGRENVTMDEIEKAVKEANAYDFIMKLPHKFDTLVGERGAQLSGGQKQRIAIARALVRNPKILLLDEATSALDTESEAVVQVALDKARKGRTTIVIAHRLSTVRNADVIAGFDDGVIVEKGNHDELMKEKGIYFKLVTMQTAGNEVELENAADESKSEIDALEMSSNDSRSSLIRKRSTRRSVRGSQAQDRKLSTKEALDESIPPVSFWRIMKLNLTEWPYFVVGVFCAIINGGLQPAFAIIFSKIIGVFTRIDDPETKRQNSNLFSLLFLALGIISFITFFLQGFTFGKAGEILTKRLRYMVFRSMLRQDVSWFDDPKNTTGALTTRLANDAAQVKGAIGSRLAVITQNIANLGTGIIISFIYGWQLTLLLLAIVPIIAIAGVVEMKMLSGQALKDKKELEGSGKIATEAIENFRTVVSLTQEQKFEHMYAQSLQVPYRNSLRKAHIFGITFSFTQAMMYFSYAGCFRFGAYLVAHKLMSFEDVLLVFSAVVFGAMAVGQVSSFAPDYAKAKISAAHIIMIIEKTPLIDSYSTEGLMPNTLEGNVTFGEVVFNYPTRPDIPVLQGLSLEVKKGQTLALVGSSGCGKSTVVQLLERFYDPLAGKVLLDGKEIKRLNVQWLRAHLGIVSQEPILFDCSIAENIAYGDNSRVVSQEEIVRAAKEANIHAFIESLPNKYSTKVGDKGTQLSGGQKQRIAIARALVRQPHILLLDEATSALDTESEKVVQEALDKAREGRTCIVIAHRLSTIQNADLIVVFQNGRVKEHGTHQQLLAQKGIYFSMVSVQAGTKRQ
Chain of Delta-type opioid receptor (P41143 whole entry): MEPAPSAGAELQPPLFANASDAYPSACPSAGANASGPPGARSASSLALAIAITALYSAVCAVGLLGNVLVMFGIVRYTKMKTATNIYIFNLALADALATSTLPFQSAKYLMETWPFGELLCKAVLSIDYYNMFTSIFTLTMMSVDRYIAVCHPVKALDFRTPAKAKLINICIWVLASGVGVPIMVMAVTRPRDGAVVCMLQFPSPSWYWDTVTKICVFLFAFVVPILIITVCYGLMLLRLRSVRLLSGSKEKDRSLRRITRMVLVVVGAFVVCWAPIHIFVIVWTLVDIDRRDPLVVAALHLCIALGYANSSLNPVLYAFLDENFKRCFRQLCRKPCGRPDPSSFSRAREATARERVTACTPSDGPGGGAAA
Chain of Kappa-type opioid receptor (P41145 whole entry): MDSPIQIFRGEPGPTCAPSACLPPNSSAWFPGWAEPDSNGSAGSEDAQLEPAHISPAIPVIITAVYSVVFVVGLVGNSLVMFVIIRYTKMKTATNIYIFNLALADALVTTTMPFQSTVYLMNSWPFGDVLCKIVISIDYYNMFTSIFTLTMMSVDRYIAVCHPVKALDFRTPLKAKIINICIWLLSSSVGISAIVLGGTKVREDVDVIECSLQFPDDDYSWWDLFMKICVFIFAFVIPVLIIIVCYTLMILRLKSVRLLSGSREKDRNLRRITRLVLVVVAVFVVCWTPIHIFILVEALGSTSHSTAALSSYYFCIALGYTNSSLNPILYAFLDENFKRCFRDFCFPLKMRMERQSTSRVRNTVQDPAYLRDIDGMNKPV
Chain of Mu-type opioid receptor (P35372 whole entry): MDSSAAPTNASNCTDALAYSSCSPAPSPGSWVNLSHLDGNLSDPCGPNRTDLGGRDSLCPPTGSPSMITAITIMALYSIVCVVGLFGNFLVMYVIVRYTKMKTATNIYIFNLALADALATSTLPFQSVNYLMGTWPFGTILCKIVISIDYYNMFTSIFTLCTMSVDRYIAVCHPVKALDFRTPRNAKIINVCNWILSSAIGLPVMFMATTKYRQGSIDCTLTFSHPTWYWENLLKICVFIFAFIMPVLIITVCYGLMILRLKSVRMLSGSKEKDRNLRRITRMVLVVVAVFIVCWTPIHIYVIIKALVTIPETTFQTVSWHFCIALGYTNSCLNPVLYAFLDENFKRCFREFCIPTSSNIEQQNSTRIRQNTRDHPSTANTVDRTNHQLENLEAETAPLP

| Compound | Activity [1] | Ki [2] | Ki [3] | Ki [4] | Ratio Ki [5] | Ratio Ki [6] | ED50 [7] | ED50 [8] | ED50 [9] |
| --- | --- | --- | --- | --- | --- | --- | --- | --- | --- |
| CN1CC[C@]23c4c5ccc(O)c4O[C@H]2CC=C[C@H]3[C@H]1C5 | Active | 2.1 nM | 0.0118 µM | 0.0455 µM | 4 | 16 | 0.2 mg/kg | 0.03 mg/kg | 0.33 mg/kg |
| CO[C@H]1C=C[C@H]2[C@H]3Cc4ccc(O)c5c4[C@@]2(CCN3C)[C@H]1O5 [HETEROCODEINE] |  |  | 0.0658 µM | 0.0228 µM |  |  |  |  |  |
| CN1CC[C@]23c4c5cccc4O[C@H]2CCC[C@H]3[C@H]1C5 |  | 22.9 nM | 0.241 µM | 0.589 µM | 11 | 26 |  |  |  |
| CO[C@H]1CC[C@H]2[C@H]3Cc4cccc5c4[C@@]2(CCN3C)[C@H]1O5 |  | 524 nM | 8.83 µM | 11.6 µM | 17 | 22 |  |  |  |
| COc1ccc2c3c1O[C@H]1CC=C[C@H]4[C@@H](C2)N(C)CC[C@]314 | Active | 305 nM | 4.52 µM | 3.09 µM | 15 | 10 |  |  |  |
| CN1CC[C@]23c4c5cccc4O[C@H]2[C@@H](O)CC[C@H]3[C@H]1C5 | Active | 122 nM | 5.25 µM | 4.91 µM | 43 | 40 |  |  |  |
| COc1ccc2c3c1O[C@H]1[C@@H](OC)C=C[C@H]4[C@@H](C2)N(C)CC[C@@]341 |  | 1910 nM | 4.41 µM | 5.43 µM | 2 | 3 |  |  |  |
